Bfl-1 A1 inh: caspase 3/7 activation in MEF A1-2A-BIM cells, primary screen, A1 inhibitor project, cell-based, luminescence, HTS. Caspase-Glo 3/7 luminescence, 3 h; percent of clofoctol response, vehicle zero. 330,000 tested, 0.066% active. AID 2462, 2010. caspase activation, % (concentration not given with the values);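 active means over half of replicate activation scores above 10%, or exactly half above 10 with the replicate mean above 10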
UPR XBP1 act: activators of adaptive XBP1 UPR arm, primary screen, cell-based, CHO-XBP1 luciferase reporter, luminescence, uHTS; IRE1-XBP1 UPR activation; percent of tunicamycin response, DMSO as zero; activation, % at 20 µM; 330,000 tested, 0.33% active;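 active means versus positive control, 20 µM dose yields 30% or more activation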;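 further: 100% = tunicamycin at 10 µg/mL and 0% = DMSO only wells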
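Signal: luciferase luminescence; Assay system: CHO-XBP1 luciferase reporter cells; Amount: one thousand reporter cells per well; Dosing: 20 µM single concentration, DMSO 1%; Benchmarks: high control tunicamycin 10 µg/mL final, low control DMSO vehicle only; Schedule: 6 h compound exposure at 37 °C, 5% CO2; Evaluation: percent activation relative to tunicamycin reference.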
MC4R antag cAMP: MC4R antagonists of cAMP signaling, primary screen, cell-based, TR-FRET, antagonist arm of biased-ligand search | Melanocortin receptor 4 (Homo sapiens), P32245 | MC4R-expressing cells, MTII-stimulated cAMP, LANCE TR-FRET | inhibition, % at 6.5 µM | 360,000 tested, 0.48% active | AID 540295, 2011;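 active means inhibition above its plate's cutoff, the mean of tested wells on that plate plus 3 SD, cut at about 29% in these data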;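 further: 0% = Melanotan II alone and 100% = Melanotan II plus saturating MCL0020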
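Assay system: U2OS cells stably expressing human melanocortin 4 receptor (MC4R) / Dosing: 6.5 µM / Timing: compound 30 min, challenge 1 h, detection 1 h / Measured by: Eu-cAMP/anti-cAMP TR-FRET, emission 671 nm / Replicates: singlicate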
MC4R ag barr: MC4R agonists recruiting beta-arrestin, primary screen, cell-based, luminescence, agonist arm of biased-ligand search. Melanocortin receptor 4 (Homo sapiens), P32245. U2OS MC4R beta-arrestin complementation; percent of melanotan II response, DMSO zero. activation, % at 8.9 µM. 360,000 tested, 0.98% active. AID 540308, 2011;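 active means activation above a per-plate cutoff, the mean activation of sample wells on that plate plus 3 SD, cut at about 8% in these data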
CHOP UPR activ: activators of apoptotic CHOP UPR arm, primary screen, cell-based, CHO-CHOP luciferase reporter, luminescence, uHTS. UPR activation; percent of tunicamycin response over DMSO baseline. activation, % at 10 µM. 330,000 tested, 0.34% active. AID 449763, 2010;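 active means at 10 µM dose, activation of 40% or more, normalized to positive control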;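 further: 100% = tunicamycin at 10 µg/mL and 0% = DMSO alone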
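Test system: CHO-CHOP cells, stable luciferase reporter of PERK-eIF2a-CHOP signalling | Quantity: 500 CHO-CHOP cells per well | Buffer or medium: F12 plus 10% serum | Compound dosing: 10 µM single point, 0.5% DMSO | Schedule: 6 h compound treatment, 37 °C | Signal: Luciferase luminescence | Control set: Tunicamycin high control, DMSO low control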
MC4R barr conf: MC4R beta-arrestin agonists, retest, confirmation, cell-based, luminescence, U2OS. activation, % at 8.9 µM. U2OS MC4R beta-arrestin recruitment; scaled DMSO 0%, Melanotan II 100%. 2,400 tested, 31% active. shares compounds with MC4R ag barr. AID 602192, 2012;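 active means mean activation across replicates above the hit cutoff set in the earlier primary screen, cut at about 8% in these data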
MOR DOR agonist: agonists of MOR-DOR heterodimerization, counter-screen for MC4R biased agonist project, cell-based, luminescence; shares compounds with MC4R ag barr; U2OS PathHunter beta-arrestin, beta-gal luminescence; percent of deltorphin B response, DMSO zero; activation, % at 9.2 µM; 2,400 tested, 5.8% active; AID 602194, 2012;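 active means mean activation across replicates exceeds the hit threshold derived in the earlier primary screen, cut at about 18% in these data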;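 further: 100% = deltorphin B at 0.9 µM final and 0% = DMSO alone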
Target sequence (P35372 whole entry, looked up): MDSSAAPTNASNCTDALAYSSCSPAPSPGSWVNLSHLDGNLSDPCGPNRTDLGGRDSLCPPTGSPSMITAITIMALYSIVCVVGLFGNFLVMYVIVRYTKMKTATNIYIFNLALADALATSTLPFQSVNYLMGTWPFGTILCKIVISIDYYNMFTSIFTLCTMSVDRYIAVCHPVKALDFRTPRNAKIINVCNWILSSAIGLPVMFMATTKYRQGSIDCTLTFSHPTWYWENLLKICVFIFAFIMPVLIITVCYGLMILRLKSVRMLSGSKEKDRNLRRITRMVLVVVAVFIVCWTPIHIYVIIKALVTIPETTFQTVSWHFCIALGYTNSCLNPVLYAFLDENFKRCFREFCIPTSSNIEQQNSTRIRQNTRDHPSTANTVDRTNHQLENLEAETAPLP
Target sequence (P41143 whole entry, looked up): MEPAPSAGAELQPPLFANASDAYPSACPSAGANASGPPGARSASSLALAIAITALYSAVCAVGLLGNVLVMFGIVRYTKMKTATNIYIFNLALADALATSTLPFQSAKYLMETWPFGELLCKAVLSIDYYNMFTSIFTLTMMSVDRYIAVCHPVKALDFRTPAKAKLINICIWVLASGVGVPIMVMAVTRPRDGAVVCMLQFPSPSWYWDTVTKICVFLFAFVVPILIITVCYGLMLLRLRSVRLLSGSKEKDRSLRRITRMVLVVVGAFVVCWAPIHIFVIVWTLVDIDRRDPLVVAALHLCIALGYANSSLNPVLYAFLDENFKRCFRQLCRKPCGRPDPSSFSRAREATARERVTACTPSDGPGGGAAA
* = called active by the depositor; . = not tested or not shown. A selection: hits, their analogues and other compounds. The true share with any hit is near 2%.

SMILES	Bfl-1 A1 inh	UPR XBP1 act	MC4R antag cAMP	MC4R ag barr	CHOP UPR activ	MC4R barr conf	MOR DOR agonist
COc1cc(NC(=O)c2ccc3c(c2)OCO3)c2ncccc2c1	-1	4	8	10*	3	2	1
CCCCNC(=O)COC(=O)c1c2c(nc3ccccc13)/C(=C\c1cccs1)CC2	.	.	26	3	.	.	.
COC(=O)CCCN1C(=O)NC(c2ccc(-c3ccccc3)cc2)C(C(=O)OCc2ccccc2)=C1C (centres undefined)	.	-1	6	12*	5	12*	3
Fc1ccccc1/C=N/Nc1nc2ccccc2o1	-6	-3	-1	13*	2	-1	5
CCOc1ccc(-c2n[nH]c(C)c2Oc2ccccc2OC)c(O)c1	-1	-3	11	12*	-2	3	7
CCn1nc(NC(=O)c2cccnc2)c2cc3cccc(C)c3nc21	-1	-3	1	17*	-2	0	3
CCC(C(=O)OCC(=O)NC(=O)NC(C)(C)C)c1ccccc1 (centres undefined)	0	-2	28	9.7*	-1	3	14
COC(=O)c1c(NC(=O)c2ccc(C(=O)c3ccccc3)cc2)sc2c1CC(C)(C)NC2(C)C	.	.	7	-1	.	.	.
O=C(CC1CC2CCC1C2)N1CCN(S(=O)(=O)c2ccc(C(F)(F)F)cc2)CC1 (centres undefined)	.	.	-4	4	.	.	.
CCN(CC)C(=O)c1cccc(NC(=O)CCc2nc3sc4c(c3c(=O)[nH]2)CCCC4)c1	.	-3	4	-3	-1	.	.
COc1ccc(CC(N)c2csc(NC(=O)Nc3cc(OC)ccc3OC)n2)cc1 (centres undefined)	.	.	-4	0	.	.	.
COc1cc(C(=O)Nc2nnc(-c3sccc3C)s2)cc(OC)c1OC	0	8	8	12*	0	23*	8
Cc1nc(NC(=O)COC(=O)/C=C/c2ccco2)c(Cl)cc1Cl	-1	-1	1	-1	-3	.	.
O=C(COC(=O)c1ccccc1O)Nc1ccc(S(=O)(=O)N2CCCCC2)cc1	1	-1	2	1	1	.	.
O=C(OCC(=O)N1CCN(C(=O)c2ccco2)CC1)c1cc(-c2ccco2)nc2ccccc12	0	-2	-18	1	3	.	.
COc1cc(/C=C2/CC/C(=C/c3ccc(O)c(OC)c3)C2=O)ccc1O	-1	3	-12	55*	0	32*	18*
S=C(NCCCCN(Cc1ccc(Cl)cc1)c1ccc(Br)cn1)NCCCc1cnc[nH]1	.	.	6	10*	.	11*	7
COc1ccc(-c2ccc(/C=C3/C(=N)N4C(C)=CSC4=NC3=O)o2)c([N+](=O)[O-])c1	0	2	8	61*	0	-2	3
COc1cc(/C=C/C(=O)OCC(=O)Nc2ccc3[nH]c(=O)[nH]c3c2)ccc1OC(F)F	.	.	0	0	.	.	.
COc1cc(/C=C/C(=O)OCC(=O)NCCc2ccc(F)cc2)ccc1OC(F)F	0	-1	11	10*	0	3	4
CCOc1ccc(CCNC(=O)CCS(=O)(=O)c2ccc(C)cc2)cc1OCC	0	2	-2	-1	4	.	.

Assay outcomes from PubChem.
